In ChEMBL document CHEMBL1122788, “Quantitative relationships between alpha-adrenergic activity and binding affinity of alpha-adrenoceptor agonists and antagonists” (J Med Chem, 1984):

How the values were obtained:
[1] = test system: Rattus norvegicus; experiment: Hypertensive activity (increase in arterial pressure to 60 mmHg)) after i.v. administration to pithed rats.
[2] = Apparent partion coefficient of compound was evaluated in octanol/buffer at pH of 7.4 at 37 degree Centigrade; format: physicochemical; conditions: pH 7.4
[3] = molecular target: T1, Adrenergic receptor alpha-2 (Rattus norvegicus, UniProt P22086+P19328+P22909); experiment: Binding affinity against Alpha-2 adrenergic receptor is the ability to inhibit the specific [3H]-clonidine binding (0.4 nM) to rat isolated brain membranes by 50% was reported; 5.9*10e-8; format: tissue-based, Membrane
T1 sequence (P22086 whole entry): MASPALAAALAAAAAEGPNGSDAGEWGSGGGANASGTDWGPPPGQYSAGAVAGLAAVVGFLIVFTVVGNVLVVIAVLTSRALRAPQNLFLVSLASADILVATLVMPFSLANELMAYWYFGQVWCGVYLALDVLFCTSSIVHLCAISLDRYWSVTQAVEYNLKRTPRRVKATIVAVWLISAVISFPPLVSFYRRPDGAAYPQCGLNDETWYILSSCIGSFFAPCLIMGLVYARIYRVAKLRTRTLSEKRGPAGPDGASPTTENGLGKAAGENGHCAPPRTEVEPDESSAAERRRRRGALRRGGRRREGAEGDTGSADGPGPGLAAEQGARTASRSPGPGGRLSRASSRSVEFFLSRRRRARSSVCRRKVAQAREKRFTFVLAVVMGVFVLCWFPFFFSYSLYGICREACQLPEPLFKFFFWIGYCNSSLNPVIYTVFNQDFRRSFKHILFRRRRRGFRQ
T1 sequence (P19328 whole entry): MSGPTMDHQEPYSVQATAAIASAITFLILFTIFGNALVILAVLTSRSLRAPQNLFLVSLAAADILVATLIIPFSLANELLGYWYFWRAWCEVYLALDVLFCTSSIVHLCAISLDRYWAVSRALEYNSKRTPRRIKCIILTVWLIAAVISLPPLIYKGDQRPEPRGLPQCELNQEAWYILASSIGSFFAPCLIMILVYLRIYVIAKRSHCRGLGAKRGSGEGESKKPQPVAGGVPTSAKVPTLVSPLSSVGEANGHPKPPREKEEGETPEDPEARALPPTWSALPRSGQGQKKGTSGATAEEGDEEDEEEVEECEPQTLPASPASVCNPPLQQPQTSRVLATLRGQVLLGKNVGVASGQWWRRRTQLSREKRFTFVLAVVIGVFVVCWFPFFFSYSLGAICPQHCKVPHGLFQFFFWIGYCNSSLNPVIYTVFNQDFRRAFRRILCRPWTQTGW
T1 sequence (P22909 whole entry): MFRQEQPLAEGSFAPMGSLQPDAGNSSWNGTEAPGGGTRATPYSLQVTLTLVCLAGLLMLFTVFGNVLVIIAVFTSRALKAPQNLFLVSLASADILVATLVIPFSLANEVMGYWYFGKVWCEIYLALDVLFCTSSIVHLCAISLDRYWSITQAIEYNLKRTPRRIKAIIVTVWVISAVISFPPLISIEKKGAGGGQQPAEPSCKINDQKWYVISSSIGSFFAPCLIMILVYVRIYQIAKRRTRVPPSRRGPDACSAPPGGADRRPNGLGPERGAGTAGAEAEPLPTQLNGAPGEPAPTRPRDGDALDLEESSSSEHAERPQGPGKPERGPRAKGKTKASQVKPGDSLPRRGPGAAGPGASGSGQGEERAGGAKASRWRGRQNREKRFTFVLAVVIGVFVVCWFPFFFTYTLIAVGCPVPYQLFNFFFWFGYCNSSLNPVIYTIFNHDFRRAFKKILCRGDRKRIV

[4] = molecular target: T2, Adrenergic receptor alpha-1 (Rattus norvegicus, UniProt P15823+P23944+P43140); experiment: Binding affinity against alpha-1 adrenergic receptor is the ability to inhibit the specific [3H]prazosin binding (0.2 nM) to rat isolated brain membranes by 50% was reported; 8.9*10e-7; format: tissue-based, Membrane
T2 sequence (P15823 whole entry): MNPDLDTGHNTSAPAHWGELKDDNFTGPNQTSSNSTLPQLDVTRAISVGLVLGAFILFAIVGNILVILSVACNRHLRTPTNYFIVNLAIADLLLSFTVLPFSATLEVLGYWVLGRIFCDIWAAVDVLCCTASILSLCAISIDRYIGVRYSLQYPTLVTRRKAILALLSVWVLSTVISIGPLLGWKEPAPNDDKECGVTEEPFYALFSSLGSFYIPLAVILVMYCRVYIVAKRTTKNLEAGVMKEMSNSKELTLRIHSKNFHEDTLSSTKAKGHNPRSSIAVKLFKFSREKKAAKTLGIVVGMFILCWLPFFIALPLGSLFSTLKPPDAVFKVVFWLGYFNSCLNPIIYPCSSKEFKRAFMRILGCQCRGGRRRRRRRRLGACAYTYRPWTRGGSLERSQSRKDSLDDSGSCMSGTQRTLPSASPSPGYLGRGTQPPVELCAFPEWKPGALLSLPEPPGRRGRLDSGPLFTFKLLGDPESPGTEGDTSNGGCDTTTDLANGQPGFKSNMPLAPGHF
T2 sequence (P23944 whole entry): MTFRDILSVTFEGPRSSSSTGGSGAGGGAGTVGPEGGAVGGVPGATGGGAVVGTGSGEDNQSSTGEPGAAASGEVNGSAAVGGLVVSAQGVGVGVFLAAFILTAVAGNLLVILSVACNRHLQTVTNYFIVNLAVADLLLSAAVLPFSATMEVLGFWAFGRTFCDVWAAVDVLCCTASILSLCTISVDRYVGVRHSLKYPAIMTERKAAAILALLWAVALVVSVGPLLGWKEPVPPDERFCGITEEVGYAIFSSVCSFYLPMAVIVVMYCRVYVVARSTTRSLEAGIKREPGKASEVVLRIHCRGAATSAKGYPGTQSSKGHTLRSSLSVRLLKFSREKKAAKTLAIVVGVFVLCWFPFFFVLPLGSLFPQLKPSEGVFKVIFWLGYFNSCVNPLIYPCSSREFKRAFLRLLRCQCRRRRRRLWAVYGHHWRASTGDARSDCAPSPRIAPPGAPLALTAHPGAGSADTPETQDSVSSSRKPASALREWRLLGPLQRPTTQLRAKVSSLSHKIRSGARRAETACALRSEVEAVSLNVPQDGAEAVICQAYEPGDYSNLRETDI
T2 sequence (P43140 whole entry): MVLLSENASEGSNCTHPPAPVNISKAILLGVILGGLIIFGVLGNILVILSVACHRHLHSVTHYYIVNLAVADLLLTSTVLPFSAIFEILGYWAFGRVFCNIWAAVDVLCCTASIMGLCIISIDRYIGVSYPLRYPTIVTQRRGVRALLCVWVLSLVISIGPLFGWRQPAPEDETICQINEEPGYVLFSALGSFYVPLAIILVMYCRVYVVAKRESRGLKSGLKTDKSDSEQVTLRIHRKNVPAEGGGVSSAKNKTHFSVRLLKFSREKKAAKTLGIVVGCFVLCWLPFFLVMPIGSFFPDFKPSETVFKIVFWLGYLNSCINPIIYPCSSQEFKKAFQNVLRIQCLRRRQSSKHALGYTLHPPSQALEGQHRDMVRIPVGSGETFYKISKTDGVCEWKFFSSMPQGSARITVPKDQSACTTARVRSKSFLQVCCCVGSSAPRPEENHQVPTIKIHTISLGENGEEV

[5] = test system: Rattus norvegicus; experiment: Hypotensive activity (25% decrease in arterial pressure) after i.v. administration to anesthetized normotensive rats.
[6] = molecular target: T2, Adrenergic receptor alpha-1; experiment: Binding affinity against alpha-1 adrenergic receptor is the ability to inhibit the specific [3H]prazosin binding (0.2 nM) to rat isolated brain membranes by 50% was reported; 6.1*10e-5; format: tissue-based, Membrane
[7] = molecular target: T1, Adrenergic receptor alpha-2; experiment: Binding affinity against Alpha-2 adrenergic receptor is the ability to inhibit the specific [3H]clonidine binding (0.4 nM) to rat isolated brain membranes by 50% was reported; 1.4*10e-7; format: tissue-based, Membrane
Procedure, shortened: (§1)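 Whole rat brain (minus cerebellum) from male Wistar rats (200–250 g), homogenized in ice-cold 50 mM Tris-HCl pH 7.7 and washed twice at 50000g. […] Bound ligand was collected by rapid filtration and counted. IC50 was derived by log-probit analysis.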

[8] = molecular target: T1, Adrenergic receptor alpha-2; experiment: Binding affinity against Alpha-2 adrenergic receptor is the ability to inhibit the specific [3H]clonidine binding (0.4 nM) to rat isolated brain membranes by 50% was reported; 9.1*10e-9; format: tissue-based, Membrane
Procedure, shortened: as §1

[9] = molecular target: T2, Adrenergic receptor alpha-1; experiment: Binding affinity against alpha-1 adrenergic receptor is the ability to inhibit the specific [3H]-prazosin binding (0.2 nM) to rat isolated brain membranes by 50% was reported; 4.85*10e-6; format: tissue-based, Membrane
Procedure, shortened: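 Whole rat brain (minus cerebellum) from male Wistar rats (200–250 g), homogenized in ice-cold 50 mM Tris-HCl pH 7.7 and washed twice at 50000g. […] Bound ligand was collected by filtration and counted. IC50 was derived by log-probit analysis.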

[10] = molecular target: T1, Adrenergic receptor alpha-2; experiment: 50% inhibition of specific [3H]clonidine binding (0.4 nM) to Alpha-2 adrenergic receptors in rat isolated brain membranes; format: cell membranes, Membrane
Procedure, shortened: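 Whole rat brain (minus cerebellum) from male Wistar rats (200–250 g), homogenized in ice-cold 50 mM Tris-HCl pH 7.7 and washed twice at 50000g. Bound ligand was collected by rapid filtration and counted. IC50 was derived by log-probit analysis.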

[11] = molecular target: T2, Adrenergic receptor alpha-1; experiment: Binding affinity against alpha-1 adrenergic receptor is the ability to inhibit the specific [3H]prazosin binding (0.2 nM) to rat isolated brain membranes by 50% was reported.
[12] = molecular target: T1, Adrenergic receptor alpha-2; experiment: Binding affinity against Alpha-2 adrenergic receptor is the ability to inhibit the specific [3H]clonidine binding (0.4 nM) to rat isolated brain membranes by 50% was reported; 1.6*10e-8; parameters: species or system Membrane
Procedure, shortened: as §1

[13] = molecular target: T1, Adrenergic receptor alpha-2; experiment: Binding affinity against alpha-2 adrenergic receptor is the ability to inhibit the specific [3H]clonidine binding (0.4 nM) to rat isolated brain membranes by 50% was reported.; parameters: species or system Membrane
Procedure, shortened: as §1

Structure (SMILES)	pC60 [1]	pC25 [5]	IC50 [11]	other results
c1ccc(C2CC2)c(OCC2=NCCN2)c1 [CIRAZOLINE]	2.36 uM kg-1			logD [2]: 0.53; IC50 [3]: 59 nM; IC50 [4]: 890 nM
Cc1cccc(C)c1NC1=NCCCS1 [XYLAZINE]	-0.02 uM kg-1	0.62 uM kg-1		IC50 [6]: 61000 nM; IC50 [7]: 140 nM
Clc1cccc(Cl)c1NC1=NCCN1 [CLONIDINE]	1.78 uM kg-1	2.04 uM kg-1		
Cc1csc(Cl)c1NC1=NCCN1 [TIAMENIDINE]	1.2 uM kg-1	0.69 uM kg-1		IC50 [8]: 9.1 nM; IC50 [9]: 4850 nM
CNC[C@H](O)c1cccc(O)c1 [PHENYLEPHRINE]	1.55 uM kg-1			
CCCN(CCC)C1CCc2ccc(O)cc2C1 (configuration not stated)	-0.09 uM kg-1		18000 nM	IC50 [10]: 1200 nM
c1cc2c(c(NC3=NCCN3)c1)CCCC2 [TRAMAZOLINE]	1.8 uM kg-1	0.55 uM kg-1		IC50 [12]: 16 nM
CCCN(CCC)C1CCc2c(ccc(O)c2O)C1 (configuration not stated)	0.54 uM kg-1		15000 nM	IC50 [10]: 80 nM
CCCN(CCC)C1CCc2c(O)cccc2C1 (configuration not stated) [5-OH-DPAT]	-0.13 uM kg-1		18000 nM	IC50 [10]: 850 nM
Brc1c(NC2=NCCN2)ccc2nccnc12 [BRIMONIDINE]		1.55 uM kg-1		
FC(F)(F)c1ccc(Cl)c(NC2=NCCN2)c1	1.21 uM kg-1		470 nM	logD [2]: 1.54; IC50 [13]: 150 nM
